Source: PubChem BioAssay
Compounds with a hit are over-represented: about 1.8% of the library has one in this group of screens.
S1P2 blocker = blocks the human S1P2 receptor; AID 736; cell-based S1P2 antagonist assay, inhibition at 5 uM; hit rate 0.21% among 97,000; O95136; inhibition, % at 5 µM; in the data active means inhibition above about 45%;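 further: CRE beta-lactamase reporter cells expressing human S1P2 stimulated with S1P; 0% = agonist at EC80 alone and 100% = agonist plus reference antagonist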
Target sequence (O95136 whole entry, looked up): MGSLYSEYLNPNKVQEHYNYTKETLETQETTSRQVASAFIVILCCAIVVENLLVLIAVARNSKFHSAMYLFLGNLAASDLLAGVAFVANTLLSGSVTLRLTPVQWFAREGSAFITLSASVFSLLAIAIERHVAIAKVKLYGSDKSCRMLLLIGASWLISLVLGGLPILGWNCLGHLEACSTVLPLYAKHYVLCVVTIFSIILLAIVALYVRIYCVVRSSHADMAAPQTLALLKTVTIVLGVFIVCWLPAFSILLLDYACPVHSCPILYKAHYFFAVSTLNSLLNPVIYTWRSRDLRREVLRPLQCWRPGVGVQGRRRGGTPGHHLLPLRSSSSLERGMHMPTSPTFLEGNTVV
EphB4 antag = EphB4-ephrin-B2 interaction antagonism. P54760. EphB4 LBD / TNYL-RAW-Alexa532 peptide, fluorescence polarization. inhibition, % at 7 µM. hit rate 0.15% among 97,000;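 active means inhibition above the screen-wide mean inhibition plus 3 SD, cut at about 15% in these data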;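 further: 0% = DMSO wells and 100% = excess unlabeled TNYL-RAW peptide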
GALR2 blocker = GALR2 (human) receptor antagonism; O43603; GALR2-expressing cells, antagonist mode; inhibition, % at 4 µM; hit rate 0.39% among 140,000; in the data active means inhibition above about 27%;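 further: cells stimulated with galanin 1-16 at roughly its EC80; 0% = agonist challenge control and 100% = basal control without agonist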
GALR2 ag = GALR2 (human) receptor agonism; hit rate 0.48% among 140,000; activation, % (no concentration beside the values); AID 803; GALR2-expressing cells, agonist activation read-out; in the data active means activation above about 5%, passing the limit was not always enough;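 further: 0% = vehicle buffer wells and 100% = reference agonist at full effect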
HIV Rev-RRE inh = inhibitors of HIV-1 Rev-RRE RNA interaction | AID 704 | inhibition, % at 8 µM | hit rate 0.79% among 97,000 | P05866 | Rev peptide-RRE RNA binding, FRET;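 active means inhibition above the screen-wide mean plus 3 SD, cut at about 35% in these data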;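 further: 0% = median DMSO wells and 100% = median Neomycin B control wells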
Target sequence (P05866 whole entry, looked up): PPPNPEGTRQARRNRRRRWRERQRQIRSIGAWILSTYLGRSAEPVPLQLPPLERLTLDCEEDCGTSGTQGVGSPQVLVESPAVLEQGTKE
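Test system – labelled RRE RNA duplex and labelled Rev peptide · Reagent – labelled Rev peptide · Doses – one concentration, 8 µM nominal · Incubation – 5 + 15 min at 25 °C · Signal – FRET fluorescence readout · Read-out basis – % inhibition of FRET ratio versus controls · Control set – DMSO wells as 0% and neomycin B wells as 100% inhibition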
S1P2 agonist = agonists of human S1P2 receptor; O95136; S1P2-expressing cell line, agonist reporter read-out; activation, % at 4.5 µM; hit rate 0.46% among 97,000; AID 729; in the data active means activation above about 16%;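 further: 0% = vehicle low control and 100% = maximal reference agonist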
GALR2 agon conf = confirmation of human galanin receptor 2 (GALR2) agonists; shares compounds with GALR2 ag; GALR2-expressing cells, agonist activation; activation, % at 5.6 µM; hit rate 10% among 460; AID 864; in the data active means activation above about 8.4%;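 further: 0% = buffer-only vehicle wells and 100% = full reference agonist response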
BLA act counter = beta-lactamase activation, GALR2 counterscreen; shares compounds with GALR2 ag; CHO NFAT-bla reporter, beta-lactamase FRET activation; activation, % at 5.6 µM; hit rate 10% among 460;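 active means activation above the screen-wide mean activation plus 3 SD, cut at about 8% in these data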;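 further: 0% = DMSO with PBS wells and 100% = thapsigargin positive control wells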
Active calls of the source: *; x = no result shown; [ ] = another dose, or the depositor's remark.

SMILES	S1P2 blocker	EphB4 antag	GALR2 blocker	GALR2 ag	HIV Rev-RRE inh	S1P2 agonist	GALR2 agon conf	BLA act counter
N=c1oc2ccccc2cc1-c1nc(-c2ccccc2)cs1	x	x	1.5	19.7*	x	x	2.9	5.4
COc1ccccc1Nc1nnc(SCc2cc(=O)n3cc(C)ccc3n2)s1	x	x	2.2	0.1	x	x	x	x
CC(=O)Nc1c(S(=O)(=O)c2ccccc2)c2nc3ccccc3nc2n1Cc1ccccc1	3.7	-10.2	-7.0	10.1	-3.6	4.0	0.7	6.2
Cc1nn(Cc2c(Cl)cccc2Cl)c(C)c1NC(=O)c1sc2ccccc2c1Cl	-11.6	-4.8	-4.3	11.5*	-0.8	-0.2	5.5	-0.3
COc1cccc2sc(Nc3nc4ccc(NC(C)=O)cc4s3)nc12	x	x	3.5	10.3*	x	x	3.1	7.2
COc1ccccc1OCCn1cc(/C=C(\C#N)C(=O)NCc2ccco2)c2ccccc21	x	x	4.4	-0.9	x	x	x	x
N=c1oc2cc(O)ccc2cc1C(=O)Nc1nc2ccccc2s1	x	x	-36.8	25.5*	x	x	35.5*	93.8*
Cc1cc(Br)c(OCc2ccc(C(=O)N/N=C3\CC4CC=CC34)cc2)c(Br)c1 (centres undefined)	x	x	0.4	-0.6	x	x	x	x
Cc1cccc(NC(=O)/C(C#N)=C/c2cn(CC(=O)NCc3ccco3)c3ccccc23)c1	x	x	-1.9	30.6*	x	x	13.6*	13.4*
COc1ccc(NC(=O)C2=C(C)C(=O)OC23CCC(C)CC3)cc1Cl (centres undefined)	-8.3	-2.9	-23.9	84.4*	16.0	-1.5	-0.7	-1.5
COC(=O)c1cc([N+](=O)[O-])c(-n2ccnc2)c([N+](=O)[O-])c1	x	x	4.9	-0.5	x	x	x	x
O=C(O)c1ccccc1C(=O)Nc1ccc(S(=O)(=O)NC2CCCCC2)cc1	x	x	0.1	14.5*	x	x	-0.8	-1.9
COc1ccc(OC)c(NC(=O)Cc2nn(C)c(=O)c3ccccc23)c1	-17.9	-1.8	8.6	-1.8	-0.3	-0.3	x	x
CC1(C)CC(=O)C2=C(C1)N(CCN1CCOCC1)C1=C(C(=O)CC(C)(C)C1)C2c1cccc(Cl)c1	-8.0	-7.5	0.0	8.6	-0.4	5.5	1.5	3.0
CSc1nnc2c3cc(C)ccc3n(Cc3ccccc3)c2n1	x	x	8.0	10.2*	x	x	6.8	2.7
CCOC(=O)C1=C(c2ccccc2)OC(N)=C(C#N)C1c1ccc(Cl)s1 (centres undefined)	11.3	-11.8	17.3	-2.2	10.3	-3.9	x	x
CCN(CC)c1ccc(NC(=O)COC(=O)/C=C/c2nc3ccccc3s2)cc1	x	x	-5.0	0.3	x	x	x	x
CCN(CC)c1ccc2cc(-c3nc4ccccc4n3C)c(=O)oc2c1	68.5*	-0.1	43.1*	10.1	132.0*[fluorescence artefact?]	3.0	3.5	4.5
COc1ccc(CNC(=O)C2=C(C)C(=O)OC23CCC(C)CC3)cc1 (centres undefined)	-8.9	-2.3	-3.5	-3.0	6.8	-1.1	x	x
O=C(Cc1sc(-c2ccccc2Cl)nc1-c1ccccc1)Nc1ccc(F)cc1	-11.1	-1.5	-5.6	-1.5	15.7	-8.1	x	x
Cc1c(/C=N/n2cnnc2)c2ccccc2n1C	13.3	2.3	1.7	11.9*	4.0	-2.9	-1.2	-2.4
CCOC(=O)COn1c(=O)c(C)[n+]([O-])c2ccccc21	-12.4	-0.4	-2.8	31.2*	17.9	-3.6	-0.3	-3.0
C=CCNC(=O)c1c(N)n(-c2cccc(S(N)(=O)=O)c2)c2nc3ccccc3nc12	1.5	-2.3	-5.9	8.3	5.2	10.1	1.9	5.6
O=C(CCCOc1ccccc1)N1CCN(c2ccccc2)CC1	-25.7	-4.0	-24.0	-0.2	9.0	1.0	x	x
CS(=O)(=O)Nc1ccc(C(=O)Nc2ccccc2Sc2ccccc2)cc1	x	x	8.2	-0.5	x	x	x	x
COc1ccc(CNC(=O)COC(=O)CC2CCCC2)cc1	x	x	15.3	0.3	x	x	x	x
CCOC(=O)/C=c1\s/c(=C\c2ccc(C)cc2)c(=O)n1CC(=O)NCc1ccco1	x	x	2.8	8.2*	x	x	2.7	0.1
O=C(/C=C/c1ccco1)Nc1ccccn1	x	x	-4.0	0.3	x	x	x	x
COc1ccc(C2CC3(CC(C)(C)NC(SC)=N3)Oc3cc(O)cc(C)c32)cc1 (centres undefined)	x	x	-34.3	19.0*	x	x	25.4*	84.5*
